Results from ChEMBL document CHEMBL1629690, “Development of hexadecyloxypropyl tenofovir (CMX157) for treatment of infection caused by wild-type and nucleoside/nucleotide-resistant HIV” (Antimicrob Agents Chemother, 2010).

Experiments:
Assay type in all cases: cell-based
HepG2 = experiment: Cytotoxicity against human HepG2 cells after 24 hrs by XTT assay; conditions: hepg2, 24 h
How it was run: (§1)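 Six-concentration growth-inhibition test: 10 to 0.032 μM for the prodrug and TDF, up to 100 μM for TFV, with Triton X-100 run in parallel. Cell lines were split 1:2 the day before and seeded at 5 × 10^3 to 2 × 10^4 cells/well, with adherent lines left overnight. Dendritic cells were derived with GM-CSF/IL-4 for 7 days, then LPS 10 ng/ml for 2 days. Viability was read by XTT.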

[1] = Cytotoxicity against human HuH7 cells after 24 hrs by XTT assay; conditions: huh-7, 24 h; how it was run: as §1
[2] = Cytotoxicity against human ME180 cells after 24 hrs by XTT assay; conditions: me-180, 24 h; how it was run: as §1
HeLa = experiment: Cytotoxicity against human HeLa cells after 24 hrs by XTT assay; how it was run: as §1
[3] = Cytotoxicity against human dendritic cells after 24 hrs by XTT assay; how it was run: as §1
CEM-SS = experiment: Cytotoxicity against human CEM-SS cells after 24 hrs by XTT assay; how it was run: as §1
PBMC = experiment: Cytotoxicity against PHA/IL-2-stimulated human PBMC after 24 hrs by XTT assay; how it was run: as §1

Measured: Activity

CC(C)OC(=O)OCOP(=O)(CO[C@H](C)Cn1cnc2c(N)ncnc21)OCOC(=O)OC(C)C.O=C(O)/C=C/C(=O)O [TENOFOVIR DISOPROXIL FUMARATE]
Non-toxic: all assays above
